Where “and” joins values, the source holds several entries; their conditions need not be identical. Equal values may be shown once. Calls of active or inactive are those of the source.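 Rule for the calls: active = signal falling with dose, half-maximal concentration at or below ten times the highest valid dose tested; inconclusive = flat curve with loss between 30% and 70%, or a poor fit; inactive = the rest, including flat or rising curves.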
tested on: BJeLR fibroblasts viability, Alamar Blue fluorescence, 48 h; assay: viability loss in BJeLR fibroblasts, dose response, BJeLR cells, dry powder, set 2 (AID 493053); conditions: not given
Method in brief: (§1)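 Medium: DMEM and M199 growth medium with heat-inactivated fetal bovine serum. Schedule: 48-h compound exposure (37 °C, 5% CO2), then ~16-h dye incubation. Detection: Alamar Blue fluorescence, excitation 544 nm, emission 590 nm.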

Compound | AC50
Cc1onc(C(=O)N2CCN(C(c3ccc(F)cc3)c3ccc(F)cc3)CC2)c1[N+](=O)[O-] | 183 nM
Cc1onc(C(=O)N2CCN(C(c3ccccc3)c3ccc(Cl)cc3)CC2)c1[N+](=O)[O-] (stereo not drawn) | 129 nM
COc1ccc(C(c2ccc(OC)cc2)N2CCN(C(=O)c3noc(C)c3[N+](=O)[O-])CC2)cc1 | 1570 nM
O=C(c1ccc([N+](=O)[O-])o1)N1CCN(C(c2ccc(F)cc2)c2ccc(F)cc2)CC1 | 50800 nM
Cc1onc(C(=O)N2CCN(Cc3ccccc3)CC2)c1[N+](=O)[O-] | 65300 nM
Cc1onc(C(=O)N2CCN(C(c3ccc(Cl)cc3)c3ccc(Cl)cc3)CC2)c1[N+](=O)[O-] | 71 nM
Cc1onc(C(=O)NCCNC(c2ccccc2)c2ccccc2)c1[N+](=O)[O-] | 21600 nM
Cc1onc(C(=O)N2CCN(C(c3ccccc3)c3ccccc3)CC2)c1[N+](=O)[O-] | 2270 nM and 1030 nM
Cc1onc(C(=O)N2CCCN(C(c3ccccc3)c3ccccc3)CC2)c1[N+](=O)[O-] | 773 nM
O=C(NCCNC(c1ccccc1)c1ccccc1)c1ccc([N+](=O)[O-])o1 | 39100 nM

tested on: not listed separately; assay: as above; conditions: BJeLR fibroblasts viability, Alamar Blue fluorescence, 48 h; at 48 µM (top of the series)
Method in brief: as §1

Compound | activity change, negative = viability loss
O=C(c1noc2ccccc12)N1CCN(C(c2ccccc2)c2ccccc2)CC1 | 3.47% (inactive)
O=[N+]([O-])c1ccc(CN2CCN(C(c3ccccc3)c3ccccc3)CC2)o1 | 2.87% (inactive)
Cc1onc(C(=O)N2CCN(C(c3ccccc3)c3ccccc3)CC2)c1NS(C)(=O)=O | 15.2% (inactive)
Cc1onc(C(=O)N2CCN(C(c3ccccn3)c3ccccn3)CC2)c1[N+](=O)[O-] | 9.75% (inactive)
CC(=O)Nc1c(C(=O)N2CCN(C(c3ccccc3)c3ccccc3)CC2)noc1C | 11.2% (inactive)
Cc1onc(C(=O)N2CCN(C(c3ccccc3)c3ccccc3)CC2)c1N | 10.4% (inactive)
O=C(c1ccc([N+](=O)[O-])o1)N1CCCN(C(c2ccccc2)c2ccccc2)CC1 | -4.17% (inactive)
Cc1oc(C)c(C(=O)N2CCN(C(c3ccccc3)c3ccccc3)CC2)c1C | 12.2% (inactive)
Cc1ccc(C(=O)N2CCN(C(c3ccccc3)c3ccccc3)CC2)c([N+](=O)[O-])c1 | 14.9% (inactive)
Cc1onc(C(=O)N2CCN(C(c3ccccc3)c3ccccc3)CC2)c1Br | 11.7% (inactive)
Cc1onc(C(=O)N2CCN(C(c3ccncc3)c3ccncc3)CC2)c1[N+](=O)[O-] | 8.19% (inactive)
Cc1onc(C(=O)N2CCN(C(c3ccccc3)c3ccccc3)CC2)c1C | 15.3% (inactive)
CC(C)c1onc(C(=O)N2CCN(C(c3ccccc3)c3ccccc3)CC2)c1[N+](=O)[O-] | 2.95% (inactive)

same assay, conditions: BJeLR fibroblasts viability, Alamar Blue fluorescence, 48 h; at 68 µM (top of the series)

Compound | activity change, negative = viability loss
COc1ccccc1N1CCN(C(=O)c2noc(C)c2[N+](=O)[O-])CC1 | -5.96% (inactive)
Cc1cc(C(=O)N2CCN(Cc3ccccc3)CC2)no1 | 4.49% (inactive)
Cc1onc(C(=O)NCc2ccc(F)cc2)c1[N+](=O)[O-] | -1.57% (inactive)
CCOC(=O)N1CCN(C(=O)c2noc(C)c2[N+](=O)[O-])CC1 | -2.12% (inactive)
Cc1onc(C(=O)N2CCOCC2)c1[N+](=O)[O-] | -1.92% (inactive)
